These results are taken from ChEMBL document CHEMBL5036308, “Chiral Alkyl Groups at Position 3(1') of Pyropheophorbide-a Specify Uptake and Retention by Tumor Cells and Are Essential for Effective Photodynamic Therapy” (J Med Chem, 2021).

A short description of data set [1]: Drug uptake in human HN-143 T-EC cells assessed as drug retention at 1600 nM incubated for 24 hrs in presence of 10% fetal bovine serum measured after 72 hrs chase period by fluorescent microscopy imaging based analysis. As to conditions: 1.6 µM; call rule not given here. Type of data set: ADME, cell-based. In outline:
(§1)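 Cells incubated 24 h in medium with 10% serum and 1600 nM PS, then chased in PS-free medium for up to 72 h with daily medium changes. Cellular PS was measured daily by fluorescence microscopy; net fluorescence intensity per full image frame was quantified in arbitrary units.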

Data set [2] can be described thus: Photoreactivation in human TEC21 cells assessed as STAT3cross-linking in presence of 10% fetal bovine serum under 665 nm light for 9 mins measured after 24 hrs by immune blot analysis. Type of data set: cell-based. As to conditions: tec-21, 0.15 h. In short, it runs like this: (§2)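 TEC-21 cells (p 8) treated 24 h in RPMI + 10% FBS with PS, imaged, chased 48 h in RPMI + 10% FBS, then irradiated 9 min with 665 nm light (6 mW/cm²). Cells were extracted immediately and immunoblotted for STAT3 crosslinking, EGFR and phospho-p38 MAPK.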

Data set [3] is described as follows: Drug uptake in human HN-143-T-EC cells assessed as drug retention in endoplasmic reticulum measured after 72 hrs by fluorescent microscopy. Type of data set: ADME, cell-based.
Data set [4] can be described thus: Drug uptake in human HN-143 T-EC cells assessed as drug retention at 1600 nM incubated for 24 hrs in presence of 10% fetal bovine serum measured after 48 hrs chase period by fluorescent microscopy imaging based analysis. Type of data set: ADME, cell-based. As to conditions: 1.6 µM. In short, it runs like this:
as §1

Data set [5] in a line: Drug uptake in tissue cultured human TEC1-2 cells assessed as drug retention at 1600 nM incubated for 24 hrs in presence of 10% fetal bovine serum measured after 24 hrs chase period by fluorescent microscopy. It is filed as ADME, tissue-based. The note with it: tec1-2, 24 h, 1.6 µM.
Data set [6] is described as follows: Lipophilicity, logP of the compound. It is filed as physicochemical. As to conditions: octanol/water.
The nature of data set [7]: Drug uptake in human HN-143-T-EC cells assessed as drug retention in mitochondria measured after 72 hrs chase period by fluorescent microscopy. It is filed as ADME.
Data set [8] can be described thus: Drug uptake in human HN-143 T-EC cells assessed as drug retention at 1600 nM incubated for 24 hrs in presence of 10% fetal bovine by fluorescent microscopy imaging based analysis. Type of data set: ADME, cell-based. The note with it: 1.6 µM. In short, it runs like this:
as §1

Data set [9] is described as follows: Drug uptake in human HN-143 T-EC cells assessed as slow release by measuring drug retention at 1600 nM incubated for 24 hrs in presence of 10% fetal bovine serum measured after 48 hrs chase period by fluorescent microscopy imaging based analysis. As to conditions: 1.6 µM. It is filed as ADME, cell-based. In short, it runs like this: as §1
Data set [10] is described as follows: Drug uptake in tissue cultured human TEC1-2 cells assessed as drug retention at 1600 nM incubated for 24 hrs in presence of 10% fetal bovine serum measured after 48 hrs chase period by fluorescent microscopy. Type of data set: ADME, tissue-based. The note with it: tec1-2, 24 h, 1.6 µM.
Data set [11] is described as follows: Photoreactivation in human TEC21 cells in presence of 10% fetal bovine serum under 665 nm light for 9 mins measured after 24 hrs by immune blot analysis. Type of data set: cell-based. The note with it: tec-21, 24 h. In outline:
as §2

The logP is the decadic logarithm of the partition coefficient of the neutral form, usually between octanol and water. For the compound `CCCCOC(CCC)c1c(C)c2cc3nc(c4c5[nH]c(cc6nc(cc1[nH]2)C(C)=C6CC)c(C)c5C(=O)C4)[C@@H](CCC(=O)O)C3C` (stereo partly specified), the Drug uptake entry in data set [1], in data set [3], in data set [4], in data set [5], in data set [7] and in [8] was “Active” throughout. The Drug uptake entry in data set [9] and in [10] was “Active” each time. Besides, in [2], the Activity is 3.1%. This compound also had a logP in [6] of 6.56. Also, the Drug metabolism entry in [11] was “Metabolite_Detected”.
